Only some compounds are listed: those with a hit (about 3% of all), similar ones and a draw of the others.
SENP7 block – blocks the human protease SENP7; Q9BQF6; recombinant SENP7, Z-RLRGG-aminoluciferin luminescence, 40 min; inhibition, % at 5 µM; actives 1.5% (n = 330,000);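 active = inhibition above about 50% at the single test dose, limit read from the data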;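 note: plate controls were DMSO with enzyme for no effect and no enzyme buffer wells for full effect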
UBC13 polyUb – human UBC13 polyubiquitination inhibition | UBC13 polyubiquitin chain formation, TR-FRET | inhibition, % at 20 µM | actives 0.47% (n = 330,000) | AID 485273; in the data active = inhibition above about 45%, passing the limit was not always enough; inconclusive = no clear call, values can overlap the other calls
Target sequence (P61088 whole entry, looked up): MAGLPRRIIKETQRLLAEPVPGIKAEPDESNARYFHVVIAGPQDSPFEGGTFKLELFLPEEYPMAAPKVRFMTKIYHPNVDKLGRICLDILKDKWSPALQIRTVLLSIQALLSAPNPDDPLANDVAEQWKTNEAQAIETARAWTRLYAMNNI
SENP8 block-1 – SENP8 (human) protease inhibition; AID 602440; actives 0.64% (n = 360,000); recombinant SENP8, Nedd8 substrate fluorescence; inhibition, % at 20 µM; Q96LD8; in the data active = inhibition mostly above about 40%, no sharp cut-off; inactive = mostly below about 27%
Target sequence (Q96LD8 whole entry, looked up): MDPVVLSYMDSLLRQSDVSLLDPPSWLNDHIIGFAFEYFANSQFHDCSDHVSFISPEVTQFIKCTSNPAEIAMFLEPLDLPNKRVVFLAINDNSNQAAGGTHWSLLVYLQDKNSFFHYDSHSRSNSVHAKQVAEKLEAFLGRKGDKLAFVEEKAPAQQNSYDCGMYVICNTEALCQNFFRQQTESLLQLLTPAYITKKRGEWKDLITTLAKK
Apaf1 inhib – human Apaf-1 inhibition; reconstituted apoptosome caspase-3 activity, DEVD-Rh110 fluorescence; O14727; actives 0.71% (n = 330,000); inhibition, % at 20 µM; active = inhibition of at least 40% at 20 µM;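 note: plate controls were DMSO wells for no effect and DEVD-CHO caspase inhibitor wells for full effect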
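detection = Rh110 fluorescence intensity | test system = biochemical Apaf-1 apoptosome reconstitution | also added = cytochrome c and DEVD-Rh110 substrate | schedule = 30 min plus 50 min, RT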
SENP6 block – blocks the human protease SENP6; Q9GZR1; Recombinant SENP6 catalytic domain, aminoluciferin luminescence; inhibition, % at 10 µM; actives 1.8% (n = 330,000);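 active = inhibition above about 50% at the single tested dose, limit read from the data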;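 note: plate controls were DMSO wells with enzyme for no effect and DMSO wells lacking enzyme for full effect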
SENP8 block-2 – inhibitors of human SENP8 protease; Q96LD8; purified SENP8, Z-RLRGG-aminoluciferin cleavage, luminescence; inhibition, % at 10 µM; actives 1.2% (n = 330,000); in the data active = inhibition above about 50%
SENP8 inh conf – SENP8 (human) inhibition, single concentration confirmation; shares compounds with SENP8 block-1; purified SENP8, Nedd8-AMC/pro-Nedd8 cleavage fluorescence, 30 min; inhibition, % at 25 µM; actives 15% (n = 1,400); AID 624319; in the data active = inhibition mostly above about 39%, no sharp cut-off; inactive = mostly below about 34%
* hit, by the source's call; ? = inconclusive; · = no result given.

SMILES	SENP7 block	UBC13 polyUb	SENP8 block-1	Apaf1 inhib	SENP6 block	SENP8 block-2	SENP8 inh conf
Nc1c(-c2ccc(Cl)cc2)cnn1-c1cc(C(F)(F)F)cc(C(F)(F)F)c1	1.0	-0.6	-0.9	1.7	-9.0	1.2	·
O=C(CCc1nc2ccccc2[nH]1)N1CCc2ccccc2C1	-15.1	-3.0	45.1*	16.4	10.6	-8.3	54.5*
Cc1ccc(NC(=O)CN2CCC(NC(=O)c3ccccc3F)CC2)cc1C	-4.8	5.9	10.7	-7.1	16.4	4.8	·
CCc1nnc(NS(=O)(=O)c2ccc(Nc3ccc([N+](=O)[O-])c4nonc34)cc2)s1	1.6	-235.4	45.2*	23.4	22.1	-1.9	29.9
O=C(NC1CCCC1)C(c1ccccn1)N(C(=O)c1csnn1)c1ccccc1F (centres undefined)	0.3	-0.6	5.6	-3.9	13.8	0.6	·
O=C(Nc1ccc([N+](=O)[O-])cc1)Nc1ccc(N2CCOCC2)c2nonc12	12.3	-23.8	46.3*	27.0	7.8	5.5	21.4
Cc1ccc(Cc2cnc(NC(=O)/C(C#N)=C/c3ccc(-c4ccccc4[N+](=O)[O-])o3)s2)cc1	7.7	-61.3	46.9*	17.1	16.3	7.2	17.9
COC(=O)CCCC1=CC2=CC(=O)C(C)(OC(=O)c3cccs3)C(=O)C2=CN1C1CC1 (centres undefined)	8.4	-53.5	40.7*	17.0	21.6	14.3	63.0*
CCCn1c2ccc(F)cc2c2nnc(NN)nc21	-2.9	-25.9	69.9*	21.7	9.1	-0.4	16.9
Cc1cc(C(=O)Nc2cccnc2)no1	-6.9	-18.6	12.5	1.0	-13.3	-0.5	·
CC(C)(C)NC(=O)NC(=O)Cn1ccsc1=N	2.6	-2.8	10.4	2.8	-14.7	-3.2	·
COc1ccc(S(=O)(=O)Nc2c(C)n(C)n(-c3ccccc3)c2=O)c(Cl)c1Cl	-5.8	-1.3	2.9	-2.1	-5.1	-6.5	·
Cc1ccc2[nH]c(C(=O)O)c(NC(=O)[C@@H]3C[C@@H]3c3ccccc3)c2c1	6.4	4.0	-16.4	-2.2	2.8	-4.8	·
O=C(O)C=C(Br)Br	4.0	-7.7	45.9*	-7.3	-4.0	-5.6	20.5
CCOC(=O)CN1C(=O)S/C(=C/c2ccc(O)c([N+](=O)[O-])c2)C1=O	4.2	-74.0	47.7*	-6.5	-9.0	-16.5	5.8
Cc1ccc(N=C2N=C(N)c3ccccc32)c(C)c1	-3.8	5.0	41.5*	-5.2	-13.5	-5.2	11.9
CC(=O)c1c2c3c(cccc3n(C)c1=O)C(=O)c1ccccc1-2	-8.8	-91.3	·	8.4	-5.6	-19.5	·
COc1cccc(CNc2ccccn2)c1O	3.3	-5.0	20.3	0.9	9.7	4.4	·
CC1(C(=O)NCc2ccccc2)CSCC(=O)N1CCOc1ccccc1 (centres undefined)	·	·	21.5	·	·	·	·
COc1cc(C)c(C(=O)Oc2cc(C)c(C(=O)O)c(O)c2C)c(OC)c1C	12.3	-9.5	43.5*	5.7	-5.3	-13.0	15.4
COc1ccc(C(=O)COc2ccc(C)cc2NC(C)=O)cc1	-7.3	-7.2	41.2*	-0.3	-1.5	-2.1	8.2
COc1ccc(NC(=O)COC(=O)CC2CC3CCC2C3)c([N+](=O)[O-])c1 (centres undefined)	-1.4	9.5	40.4*	13.3	1.4	-6.4	23.2
COc1ccc(C2CC(=O)c3cnc(NC(=O)c4ccccc4)nc3C2)cc1OC (centres undefined)	2.4	-7.6	4.6	-0.6	-1.4	-4.7	·
CN=c1scc(C)n1/N=C/c1ccc(O)cc1	11.1	-6.8	-29.9	0.9	26.2	-0.2	·
CC(Nc1ccccc1)c1cc(Cl)ccc1O (centres undefined)	1.4	3.4	25.3	6.7	-4.8	-3.9	·
SMILES	SENP7 block	UBC13 polyUb	SENP8 block-1	Apaf1 inhib	SENP6 block	SENP8 block-2	SENP8 inh conf
CN(C)CCCN(C(=O)c1ccc2c(c1)CCCC2)c1nc2c(F)cccc2s1	2.0	37.6	30.6	6.7	-1.7	0.1	·
CCOC(=O)c1c(NC(=O)c2ccco2)sc2c1CCCC2	4.0	19.8	-254.0	5.5	-2.6	-3.3	·
O=c1c2ccccc2c(C=NCCc2ccccc2)c(O)n1Cc1ccccc1	21.2	-0.6	46.6*	11.5	5.6	26.0	50.6*
COc1cc([N+](=O)[O-])cc2sc(NC(C)=O)nc12	-1.7	-32.3	58.6*	-11.7	-19.8	-9.7	12.1
COc1nc(-c2cccs2)cc(-c2ccc(C)cc2)c1C#N	-5.5	27.7	-314.4	14.4	-1.9	-16.2	·
O=C(Nc1ccncc1)c1ccccc1F	7.8	5.3	10.6	-1.9	-10.4	-5.2	·
COc1ccc(C=C2SC(=S)NC2=O)cc1	·	·	25.3	·	·	·	·
COc1cccc(CN(C)C(=O)C2CCCN(C(=O)c3ccc(Cl)cc3)C2)c1 (centres undefined)	·	·	0.8	·	·	·	·
CCCc1ccc(C(=O)NNc2ccc(F)cc2)cc1	10.3	-5.3	46.8*	-4.8	-10.3	-14.2	8.3
Cc1ccc(S(=O)(=O)NCc2cccnc2)cc1	-2.4	-3.3	9.5	1.5	2.6	6.5	·
COc1ccc(NC(=S)N2CCN(C(=O)c3ccccc3)CC2)cc1	5.6	0.9	10.4	-5.3	-7.1	-3.1	·
Cc1ccc(C(=O)NN2C(=O)C3C4c5ccccc5C(c5ccccc54)C3C2=O)cc1 (centres undefined)	3.4	-9.4	45.2*	22.7	7.3	-4.2	16.6
COC(=O)CCCC1=CC2=C(c3ccccc3)C(=O)C(C)(OC(=O)C3CCCC3)C(=O)C2=CN1CCCCO (centres undefined)	6.5	-39.4	47.7*	16.2	5.1	-1.5	66.5*
CCN(CC)c1ccc(N=Cc2c(C)[nH]c3ccccc23)cc1	0.1	-40.0	59.8*	35.4	10.6	-10.2	8.1
CC(C)c1ccc2oc(-c3ccc(NC(=O)c4ncn[nH]4)cc3)nc2c1	16.3	-3.2	-265.7	3.1	34.9	21.7	·
Cc1ncn(-c2ccc(C(=O)Oc3ccccc3)cn2)n1	3.1	7.5	13.6	-4.2	1.4	-2.5	·
COc1cccc2sc3ccc(C#Cc4ccc(N)cc4)cc3c(=O)c12	14.1	-47.2	-23.8	0.2	-2.3	-9.7	·
COc1ccc(-n2[nH]c(C)cc2=O)cc1	-3.5	-17.7	67.8*	23.6	-5.8	-5.3	40.5
CCCCNC(=O)CSc1nc(N)c(C(=O)Nc2ccc(OC)cc2)s1	-3.4	-5.7	26.8	3.7	-17.4	-2.4	·
Cc1cccc(N=Cc2c(O)cc(C)oc2=O)c1	-3.7	-6.0	-7.4	-1.8	-11.9	-4.8	·
Cc1nc(NC(=O)c2cccnc2)ccc1Br	7.7	0.1	5.6	-4.0	-12.3	-9.2	·
CCOc1ccc(N=C(C)c2ccccc2O)cc1	3.7	-14.9	41.8*	-4.1	-19.7	-12.1	17.4
Cc1ccc(C=Nc2ccc(N(C)C)cc2)o1	14.0	-5.3	45.4*	51.1*	11.5	-32.7	13.8

Source: PubChem
